# Rows were chosen to be rich in hits. Some 2.1% of all compounds tested hit in one or more screens of this group.
# SUMO Mot1 rescue: SUMOylation pathway inhibition by Mot1-301 growth rescue; S. cerevisiae Mot1-301 growth rescue, ATP luminescence, 38.5C; percent above DMSO median, 100 means doubled; growth rescue, % at 18.8 µM; 320,000 compounds, 1% hits; AID 2716;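 active = every valid replicate shows activation above 250% relative to neutral control wells; inactive = the rest, any valid replicate at or below 250%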;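 also: OY570 slx delta 5 strain wells were the positive control but not used for scaling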
# Cardiac RTF inh: cardiac RTF calcium desensitization. P19429+P45379. 340,000 compounds, 0.12% hits. inhibition, % at 7.15 µM. IANBD-labeled cardiac RTF, Ca2+ fluorescence. AID 493244;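 active = inhibition above the mean inhibition of all tested compounds plus 3 SD, cut at about 17% in these data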;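 also: assay run at fixed EC70 calcium of 1.6 mM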
# UCH37 DUB inh: blocks the human deubiquitinase UCH37 | 330,000 compounds, 0.33% hits | AID 588478 | Q9Y5K5 | inhibition, % (test concentration not listed) | purified proteasome/UCH37, Ub-AMC cleavage fluorescence;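 active = mean inhibition over replicate wells above about 20%, limit read from the data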;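 also: 0% = compound-free wells with enzyme and 100% = wells lacking proteasome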
# Target sequence (Q9Y5K5 whole entry, looked up): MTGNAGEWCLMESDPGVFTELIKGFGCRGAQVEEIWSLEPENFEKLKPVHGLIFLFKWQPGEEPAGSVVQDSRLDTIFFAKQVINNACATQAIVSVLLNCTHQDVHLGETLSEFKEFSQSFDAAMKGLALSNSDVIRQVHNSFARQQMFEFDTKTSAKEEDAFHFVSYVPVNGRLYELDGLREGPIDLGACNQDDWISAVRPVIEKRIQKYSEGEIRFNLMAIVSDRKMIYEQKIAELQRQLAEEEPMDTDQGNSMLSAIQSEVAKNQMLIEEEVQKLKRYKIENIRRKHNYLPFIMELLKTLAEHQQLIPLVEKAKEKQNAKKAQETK
#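 Material: human UCH37 enzyme supplied as purified proteasome complex. Measure: % inhibition of Ub-AMC cleavage fluorescence. Medium: pH 7.4 Tris-HCl (50 mM) with ovalbumin, ATP-MgCl2, DTT. Times: 30 min preincubation with enzyme, 25 min cleavage at room temperature. Detection: AMC fluorescence intensity at 355/460 nm.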
# Efflux pump inh: inhibitors of Candida antifungal efflux pumps expressed in yeast; S. cerevisiae Candida pump triplex, Nile Red efflux; inhibition, % at 10 µM; 330,000 compounds, 0.44% hits;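 active = plate passing quality check with inhibition over a set limit, or well fluorescence over plate mean plus 4 SD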;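 also: Nile Red retained in pooled yeast measured as flow cytometry median fluorescence; 0% = buffer negative control and 100% = Enniatin B positive control; higher means more Nile Red kept so more efflux inhibition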
# ARNT TACC3 PPI: disrupts binding between human ARNT and TACC3 | Q9Y6A5 | AlphaScreen His-ARNT PAS-B/GST-TACC3 binding, luminescence; TACC3 fragment carries E629A point mutation | inhibition, % at 9.99 µM | 390,000 compounds, 0.66% hits;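 active = mean inhibition of replicates at least 50% and at least half of replicates each reaching 50%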;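 also: 0% = complete ARNT plus TACC3 wells and 100% = ARNT alone without TACC3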
# cardiac RTF act: cardiac RTF calcium sensitization | activation, % at 7.2 µM | AID 493008 | IANBD-labeled TnC RTF fluorescence at EC20 calcium; 0% EC20 calcium, 100% full calcium | 340,000 compounds, 0.24% hits;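 active = activation above the mean over all tested compounds plus 3 SD, cut at about 30% in these data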;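 also: rise in fluorescence read as greater calcium sensitivity of cardiac thin filaments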
# ARNT Alpha ctr: AlphaScreen artifact in ARNT/TACC3 counter-screen; shares compounds with ARNT TACC3 PPI; His-ARNT PASB-GST AlphaScreen artifact counter-screen, luminescence; AC50, µM (highest dose often 68 µM), inactives show at the highest dose activity change, negative = signal decrease; 1,200 compounds, 50% hits;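 active = every separate test run was called active for a drop in luminescence, with AC50 within twice the top valid dose, actives reach about 71 µM in these data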
# Numbers without * were called inactive; x = no result given; + = active, no number.
SMILES,SUMO Mot1 rescue,Cardiac RTF inh,UCH37 DUB inh,Efflux pump inh,ARNT TACC3 PPI,cardiac RTF act,ARNT Alpha ctr
CCCCc1c(C)nc2c(OC)cccc2c1SCCC(=O)O,-4.0,-3.2,-21.1,0.1,-11.5,4.2,x
CN(Cc1ccccc1)CC(O)COc1ccc(CNCc2nccn2C)cc1 (centres undefined),-4.3,3.8,5.0,0.0,63.2*,5.5,-16.3%
Cc1cccc(C)c1OCC(=O)NN=Cc1cccnc1,x,x,1.4,x,x,x,x
Cc1ccc(C(=O)CSc2nnc(-c3ccncc3)n2C)cc1,691.9,-0.6,1.1,0.0,0.9,-0.2,x
CN(C)c1ccc(C=NNC(=O)CCc2nc3ccccc3[nH]2)cc1,x,x,-84.4,x,x,x,x
O=C(Nc1ccccc1)N1CCCCN2[C@@H](CO)[C@@H](c3ccc(C#CC4CC4)cc3)[C@@H]2C1,x,x,x,x,17.8,x,x
N#CC1=C(N)Oc2n[nH]c(-c3ccccn3)c2C1c1c(F)cccc1Cl (centres undefined),47.9,-4.7,6.3,0.2,55.4*,-9.8,-8.1%
c1cncc(-c2nc(NCCCn3ccnc3)c3ccccc3n2)c1,42.3,-9.0,4.6,0.1,63.3*,3.3,66.4µM*
CSCCC(=O)Nc1nc(-c2ccccn2)cs1,x,-2.0,1.5,x,57.8*,-3.4,71.4µM*
COc1cccc2cc(C(=O)Nc3ccccc3C)c(=NNS(=O)(=O)c3ccccc3)oc12,x,x,6.0,x,x,x,x
O=C(O)CSc1cccc2cccnc12,95.8,-3.0,-83.8,-0.1,60.1*,7.8,-17.8%
O=C(Nc1ccc2c(c1)[C@@H]1C[C@H](CC(=O)N3CCc4ccccc4C3)O[C@@H](CO)[C@@H]1O2)c1ccc2c(c1)OCO2,x,x,x,x,51.2*,x,49.5µM*
COC(=O)NN=Cc1ccc(Oc2ccccc2)cc1,x,x,2.3,x,x,x,x
Cc1[nH][nH]c(=O)c1C(c1ccc(Cl)cc1)c1c(C)[nH][nH]c1=O,-3.8,-7.4,3.2,0.0,17.9*,-6.0,5.0%
COc1cccc(/C=N/NC(=O)C(=O)N2CCCCCC2)c1O,5.2,-9.3,x,0.0,60.0*,-3.4,-18.6%
O=[N+]([O-])c1cccc(S(=O)(=O)c2ccc(NCCOCCO)c([N+](=O)[O-])c2)c1,-6.6,-0.8,3.3,-0.3,2.4,-2.3,x
CCOc1cc(C=NNC(=O)CCCC(=O)NC2CCCCC2)ccc1O,x,x,-0.5,x,x,x,x
O=C(Oc1ccc(Cl)c2cccnc12)c1cccnc1,21.6,-5.0,1.8,0.0,68.6*,4.6,50.1µM*
c1c[nH]c(CN2CCN(Cc3ncc[nH]3)CC2)n1,x,-2.0,x,x,52.7*,-1.9,-3.4%
CCSc1nnc(NC(=O)c2ccccn2)s1,58.3,2.5,2.4,-0.1,52.2*,-0.8,30.7µM*
CCOc1cc2c(C#N)c(N3CCOCC3)nc(N)c2c(N)n1,-8.6,-4.8,-80.7,-0.1,30.1*,-2.0,-3.8%
O=S(=O)(N[C@@H]1CC[C@H](CCn2cc(-c3ccccn3)nn2)O[C@@H]1CO)c1cccc(Cl)c1,x,x,x,x,66.4*,x,31.4µM*
Nc1nc(-c2ccccn2)nc(N)c1Cc1ccccc1F,-1.3,0.8,-3.6,0.4,66.7*,-4.4,21.6µM*
CC(=NNC(=O)CSc1nc2ccccc2s1)c1ccncc1,x,x,5.9,x,x,x,x
Cc1ccc(NC(=O)CN(C)C(=O)COc2cccc3cccnc23)cc1,-24.6,-15.4,-1.0,0.1,58.3*,-2.6,-17.1%
SMILES,SUMO Mot1 rescue,Cardiac RTF inh,UCH37 DUB inh,Efflux pump inh,ARNT TACC3 PPI,cardiac RTF act,ARNT Alpha ctr
OCCN1CCN(Cc2cc(Cl)c3cccnc3c2O)CC1,-4.6,-4.0,1.2,0.3,63.3*,5.0,8.47µM*
N#C/C(=C(/O)CON=Cc1ccccc1Cl)c1nc2ccccc2[nH]1,x,x,0.3,x,x,x,x
COc1cc(C=Nn2c(C3CCCCC3)n[nH]c2=S)ccc1O,x,x,2.5,x,x,x,x
Cc1ccc(C)c(S(=O)(=O)N2CCN(Cc3ccc(O)c4ncccc34)CC2)c1,-18.2,-6.0,6.1,0.1,54.3*,3.4,17.3µM*
COc1ccc(O)c(/C=N\NC(=O)CCn2nnc3ccccc32)c1,13.0,9.0,x,-0.1,50.6*,-5.4,-8.0%
CCN1CCN(c2ccc(NC(=O)c3cccc(S(=O)(=O)N4CCCC4)c3)cc2)CC1,14.1,-4.0,2.7,0.1,56.2*,-6.9,-4.1%
CCC1SC(=NS(=O)(=O)c2cccs2)N(C2CCCCC2)C1=O (centres undefined),x,x,-0.9,x,x,x,x
Cc1coc2c1C(=O)C(=O)c1c-2ccc2c1CCCC2(C)C,25.1,-1.8,7.1,0.0,1.8,-0.9,x
COc1ccc(C=NNC(=O)C(=O)NCC2CCCO2)cc1 (centres undefined),x,x,5.8,x,x,x,x
CC(=O)N(C)C[C@@H]1Oc2cc(-c3ccc(C#N)cc3)ccc2S(=O)(=O)N([C@@H](C)CO)C[C@H]1C,x,x,x,x,2.3,x,x
CCc1ccc(OCC(=O)c2c(O)c3ccccc3oc2=O)cc1,x,0.3,-1.3,0.2,-6.3,2.8,x
CN(C)CCNc1ccc2ncn3c4ccc(O)cc4c(=O)c1c23,x,-185.3,x,x,58.4*,170.1*,-30.4%
Cc1ccc(NC(=O)CSc2n[nH]c(-c3ccccn3)n2)cc1,-7.0,-13.9,5.0,-0.1,69.5*,5.2,9.15µM*
N#C/C(=C/c1ccccc1)C(=O)NCc1ccccc1,27.2,-3.4,3.7,-0.1,-3.6,4.1,x
CCCC1(C(=O)OCC)NC(c2ccc(O)cc2)C2C(=O)N(c3ccc4c(c3)OCCO4)C(=O)C21 (centres undefined),0.5,2.4,-2.2,-0.1,-3.6,-3.1,x
COc1ccc(NC(=O)CSc2nc3ccccc3c(=O)n2CCNC(C)=O)c(OC)c1,8.7,-5.8,-0.5,-0.1,0.6,0.1,x
O=S(=O)(N[C@@H]1CC[C@@H](CCn2cc(-c3ccccn3)nn2)O[C@H]1CO)c1cccc(Cl)c1,x,x,x,x,65.5*,x,41.2µM*
Oc1ccc(/C=N/Nc2ccc(Cl)nn2)c(O)c1O,14.9,-5.8,x,-1.6,55.3*,2.1,4.5µM*
CCOc1ccc(C=NNC(=O)CN2CCCCCCC2)cc1,x,x,0.3,x,x,x,x
CC(=O)N1CN(Cc2ccccn2)Cc2c1sc1c2CCCC1,-13.6,3.5,0.6,0.0,71.2*,-1.1,-15.1%
COc1cc([N+](=O)[O-])ccc1-c1ccc(/C=N\n2cnnc2)o1,-2.4,-8.7,x,0.1,-6.5,8.4,x
CCC(C)c1ccccc1OCCOCCN1CCCC1 (centres undefined),-24.0,-6.9,-0.7,-0.1,x,13.9,x
CC(C)(C)OC(=O)N1CCN(Cc2ccc(O)c3ncccc23)CC1,x,x,x,x,x,x,1.1µM*
COc1cc(OC)c(C(=O)NN=Cc2ccoc2)cc1OC,x,x,4.7,x,x,x,x
CN1CCC(n2[nH]c(-c3ccccc3)c(Cc3ccccc3)c2=O)CC1,x,-7.7,5.3,x,+,-2.8,-7.2%

# Assay outcomes as filed in PubChem.
